The test system of data set [1] is Plasmodium falciparum. The data set can be described thus: Antimalarial activity against ring stage chloroquine-sensitive Plasmodium falciparum 3D7 infected in human O positive erythrocytes after 48 hrs by SYBR green 1 fluorescence assay. The data set is classed as functional, organism-based. Particulars: 3D7, 48 h. Put shortly: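 P. falciparum 3D7 in O+ human erythrocytes in complete RPMI with Albumax at 37 °C under 5% O2/5% CO2. Culture was sorbitol-synchronized to rings and plated at 2% hematocrit, 1% parasitemia. Drug range was 0–100 μM with 0.4% final DMSO, in triplicate. After 48 h, SYBR Green I fluorescence was read (ex 497/em 520 nm). IC50 was taken by visual matching of 50% growth inhibition.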

Data set [2] has as its system Plasmodium falciparum. Put plainly: Antimalarial activity against ring stage chloroquine-resistant Plasmodium falciparum INDO infected in human O positive erythrocytes after 48 hrs by SYBR green 1 fluorescence assay. The data set is classed as functional, organism-based. The procedure, abridged: (§1)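 Ring-stage cultures were sorbitol-synchronized in O+ human erythrocytes in RPMI 1640 with 0.5% Albumax, hypoxanthine and gentamicin, then plated at 2% hematocrit and 1% parasitemia. Drugs were tested at 0–100 μM (final DMSO 0.4%) in triplicate for 48 h at 37 °C under 5% O2/5% CO2/90% N2. Read-out was SYBR Green I (ex 497/em 520 nm). IC50 was read visually as 50% growth inhibition, with chloroquine as control.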

Data set [3] in a line: Therapeutic index, ratio of IC50 for […] cells to IC50 for ring stage chloroquine-sensitive Plasmodium falciparum 3D7. The data set is classed as cell-based. To be noted: mouse, read-out: Ratio IC50. The procedure, abridged: (§2)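 HeLa or L929 fibroblasts were seeded at 10^4 cells per well in RPMI with 10% FBS, left overnight, then exposed 24 h at 37 °C, 5% CO2. MTT was added for 3 h; formazan was dissolved in DMSO and read at 570 nm. IC50 came from dose–response curves. Index = IC50(mammalian)/IC50(Pf 3D7, SYBR Green assay).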

Data set [4] concerns Plasmodium falciparum. Put plainly: Antimalarial activity against ring stage chloroquine-resistant Plasmodium falciparum Dd2 infected in human O positive erythrocytes after 48 hrs by SYBR green 1 fluorescence assay. To be noted: Dd2, 48 h. The data set is classed as functional, organism-based. The procedure, abridged: as §1
Data set [5] can be described thus: Resistance index, ratio of IC50 for ring stage chloroquine-resistant Plasmodium falciparum Dd2 to IC50 for ring stage chloroquine-sensitive Plasmodium falciparum 3D7. The data set is classed as functional.
The nature of data set [6]: Resistance index, ratio of IC50 for ring stage chloroquine-resistant Plasmodium falciparum INDO to IC50 for ring stage chloroquine-sensitive Plasmodium falciparum 3D7. The data set is classed as functional.
Data set [7] in a line: Therapeutic index, ratio of IC50 for human HeLa cells to IC50 for ring stage chloroquine-sensitive Plasmodium falciparum 3D7. The data set is classed as cell-based. To be noted: read-out: Ratio IC50. Put shortly: as §2
Data set [8] in a line: Inhibition of Plasmodium falciparum falcipain-2 using benzyloxycarbonyl-Phe-Arg-7-amino-4-methyl coumarin hydrochloride as substrate preincubated for 10 mins prior substrate addition by fluorimetric assay. The procedure, abridged:
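Recombinant falcipain-2 (2 μg) was preincubated 10 min at room temperature with or without compound, in triplicate. Buffer was 100 mM sodium acetate pH 5.5 with 10 mM DTT and 1% final DMSO. Z-Phe-Arg-AMC was then added at 10 μM final. AMC release was read at ex 355/em 460 nm. IC50 was taken by visual matching of 50% inhibition.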

For `COc1cc(OC)c(OC)cc1/C=C/C(=O)c1ccc(/C=C/c2cc(OC)c(OS(=O)(=O)c3cc(Cl)cc(Cl)c3)c(OC)c2)cc1`, the IC50 with Plasmodium falciparum [1] was above 100 µM.
Consider `O=C(/C=C/c1ccco1)c1ccc(/C=C/c2ccccc2)cc1`, for which the IC50 in the data set with Plasmodium falciparum [1] was above 100 µM.
On the same count and under the same terms, in the case of `COc1cc(OC)c(OC)cc1/C=C/C(=O)c1ccc(/C=C/c2cc(OC)c(OS(=O)(=O)c3ccc(C)cc3)c(OC)c2)cc1` it was above 100 µM.
As to `COc1cc(/C=C/c2ccc(C(=O)/C=C/c3ccc(OC)c(OC)c3OC)cc2)cc(OC)c1O`, the IC50 in the data set with Plasmodium falciparum [2] came to 5.88 µM; with Plasmodium falciparum [4], 5.39 µM; with Plasmodium falciparum [1], 4.9 µM; in data set [8], 70 µM. Besides, the selectivity ratio in data set [3] and in data set [7] was above 43 in each case. Besides, the “Ratio IC50” value in data set [5] was 1.1; in data set [6], 1.2.
As for `COc1ccc(C(=O)/C=C/c2ccc(/C=C/c3cc(OC)c(O)c(OC)c3)cc2)cc1`, in the data set with Plasmodium falciparum [1], the midpoint of inhibition, the IC50, lay at 50 µM.
Take `COc1cc(OC)c(OC)cc1/C=C/C(=O)c1ccc(/C=C/c2ccc(Cl)cc2)cc1`: in the data set on Plasmodium falciparum [1], the IC50 is above 100 µM.
The same measure, in the same setting: for `COc1ccc(/C=C/C(=O)c2ccc(/C=C/c3ccc(O)c(OC)c3)cc2)cc1` the value was 34 µM; for `COc1ccc(/C=C/c2cc(OC)c(O)c(OC)c2)cc1`, above 100 µM; for `COc1cc(OC)c(OC)cc1/C=C/C(=O)c1ccc(/C=C/c2ccccc2)cc1`, 18 µM.
With `COc1ccc(/C=C/C(=O)c2ccc(/C=C/c3cc(OC)c(O)c(OC)c3)cc2)cc1`, the IC50 with Plasmodium falciparum [1] worked out at 15 µM.
Still for that read-out and setting: in the case of `COc1cc(OC)c(OC)cc1/C=C/C(=O)c1ccc(/C=C/c2ccc(O)cc2)cc1` it was 10 µM.
Regarding `COc1cc(OC)c(C(=O)/C=C/c2ccc(/C=C/c3cc(OC)c(O)c(OC)c3)cc2)cc1OC`, the IC50 is 2.58 µM in the data set with Plasmodium falciparum [2], 3.01 µM in the data set on Plasmodium falciparum [4], 4.3 µM in the data set on Plasmodium falciparum [1] and 100 µM in data set [8]. For the same compound, the results for the selectivity ratio in data set [3] and in data set [7] were 8.4 and above 46.5, respectively. Further, the “Ratio IC50” value in data set [5] is given as 0.7; in data set [6] it was 0.6.
For `COc1cc(OC)c(OC)cc1/C=C/C(=O)c1cccc(C(=O)/C=C/c2cc(OC)c(OC)cc2OC)c1`, the concentration for half-maximal inhibition (IC50) in the data set on Plasmodium falciparum [1] amounted to 2.8 µM.
Regarding `COc1cc(OC)c(/C=C/C(=O)c2ccc(/C=C/c3cc(OC)c(O)c(OC)c3)cc2)c(OC)c1`, inhibition in the data set on Plasmodium falciparum [1] was half-maximal at 16 µM (IC50).
`COc1cc(/C=C/c2ccc(C(=O)/C=C/c3cc(OC)c(OC)cc3OC)cc2)ccc1O`: the concentration for half-maximal inhibition (IC50) in the data set on Plasmodium falciparum [2] stood at 2.65 µM; in the data set on Plasmodium falciparum [4], 3.71 µM; in the data set on Plasmodium falciparum [1] it was 5.3 µM; in data set [8], 23 µM. The selectivity ratio in data set [3] was 4.7; in data set [7], above 37.7. The entries for the “Ratio IC50” value in data set [5] and in data set [6] were 0.7 and 0.5, respectively.
As for `COc1cc(OC)c(OC)cc1/C=C/C(=O)c1ccc(/C=C/c2cc(OC)c(OC)c(OC)c2)cc1`, the IC50 in the data set with Plasmodium falciparum [2] turned out to be 2.08 µM; in the data set on Plasmodium falciparum [4] it was 2.6 µM; with Plasmodium falciparum [1] it was 5.2 µM; in data set [8], 20.5 µM. Further, the selectivity ratio was 29.8 in data set [3] and above 38.5 in data set [7]. Further, the “Ratio IC50” value in data set [5] was found to be 0.5; in data set [6], 0.4.
`O=C(/C=C/c1cccs1)c1ccc(/C=C/c2ccccc2)cc1` had an IC50 in the data set on Plasmodium falciparum [1] of 36.3 µM.
Turning to `COc1ccc(/C=C/C(=O)c2ccc(/C=C/c3ccccc3)cc2)cc1OC`, half-maximal inhibition in the data set on Plasmodium falciparum [1] (IC50) required 29.5 µM.
`O=C(/C=C/c1c[nH]c2ccc(Cl)cc12)c1ccc(/C=C/c2ccccc2)cc1` displayed an IC50 with Plasmodium falciparum [1] of 25.6 µM.
In turn, `COc1cc(OC)c(OC)cc1/C=C/C(=O)c1ccc(O)cc1` showed an IC50 in the data set on Plasmodium falciparum [1] of 61 µM.
Take `COc1ccc(C(=O)/C=C/c2ccc(/C=C/c3ccc(O)c(OC)c3)cc2)cc1`: the IC50 in the data set with Plasmodium falciparum [1] is 66 µM.
Turning to `COc1cc(/C=C/c2ccc(/C=C/c3cc(OC)c(O)c(OC)c3)cc2)cc(OC)c1O`, the IC50 in the data set with Plasmodium falciparum [1] came out at 11 µM.
As for `COc1cc(OC)c(OC)cc1/C=C/C(=O)c1ccc(/C=C/c2ccc(O)c(O)c2)cc1`, the IC50 with Plasmodium falciparum [2] worked out at 4.6 µM; in the data set on Plasmodium falciparum [4], 7.1 µM; with Plasmodium falciparum [1], 4.2 µM; in data set [8], 19 µM. The selectivity ratio is 7.6 in data set [3] and above 23.8 in data set [7]. For the same compound, the “Ratio IC50” value in data set [5] was 1.7; in data set [6], 1.1.
In the case of `COc1ccc(/C=C/C(=O)c2ccc(/C=C/c3ccccc3)cc2)cc1`, the IC50 in the data set with Plasmodium falciparum [1] is above 100 µM.

(Values after ChEMBL document CHEMBL1949593, “Stilbene-chalcone hybrids: design, synthesis, and evaluation as a new class of antimalarial scaffolds that trigger cell death through stage specific apoptosis” (J Med Chem, 2012).)
